# Experimental data as given in ChEMBL document CHEMBL1165943, “Design and synthesis of new anticancer pyrimidines with multiple-kinase inhibitory effect” (Bioorg Med Chem, 2010).
# The source made the active and inactive calls. The calls are words filed in the database; no cut-off is given here.
# Tests used:
# SNB-19 [1] = assay: Cytotoxicity against human SNB19 cells assessed as cell growth at 0.01 uM after 48 hrs by sulforhodamine B assay; assay type: functional; conditions: SNB-19, 48 h, read-out: Activity
# Malme-3M = assay: Growth inhibition of human MALME-3M cells after 48 hrs by sulforhodamine B assay; assay type: functional, cell-based
# Outline: (§1)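 Cells grown in RPMI 1640 with 5% FBS and 2 mM L-glutamine, seeded at 5,000–40,000 cells/well according to doubling time. After 24 h, time-zero plates are TCA-fixed. Five concentrations (10-fold or ½log dilutions, DMSO stocks) are applied for 48 h at 37 °C, 5% CO₂. Cells are TCA-fixed, SRB-stained and read at 515 nm. IC₅₀ is taken from [(Ti−Tz)/(C−Tz)]×100 = 50.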
# A498 = assay: Cytotoxicity against human A498 cells assessed as cell growth at 10 uM after 48 hrs by sulforhodamine B assay; assay type: functional; conditions: A498, 48 h, read-out: Activity
# Outline: (§2)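 Cells grown in RPMI 1640 with 5% FBS and 2 mM L-glutamine, seeded at 5,000–40,000 cells/well by doubling time. Time-zero plates TCA-fixed after 24 h. Five concentrations (10-fold or half-log dilutions from DMSO stock) added; 48 h at 37 °C, 5% CO2. Cold TCA fixation (final 10%, 60 min, 4 °C), 0.4% SRB stain, dye solubilized in 10 mM trizma base, A515.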
# MDA-MB-435 = assay: Cytotoxicity against human MDA-MB-435 cells assessed as cell growth at 0.01 uM after 48 hrs by sulforhodamine B assay; assay type: functional; conditions: MDA-MB-435, 48 h, read-out: Activity
# K562 = assay: Cytotoxicity against human K562 cells assessed as cell growth at 10 uM after 48 hrs by sulforhodamine B assay; assay type: functional; conditions: K562, 48 h, read-out: Activity
# SW-620 = assay: Cytotoxicity against human SW620 cells assessed as cell growth at 0.001 uM after 48 hrs by sulforhodamine B assay; assay type: functional; conditions: SW-620, 48 h, read-out: Activity
# MOLT-4 = assay: Cytotoxicity against human MOLT4 cells assessed as cell growth at 100 nM after 48 hrs by sulforhodamine B assay; assay type: functional; conditions: MOLT-4, 48 h, read-out: Activity
# HCT-15 = assay: Cytotoxicity against human HCT15 cells assessed as cell growth at 10 uM after 48 hrs by sulforhodamine B assay; assay type: functional; conditions: HCT-15, 48 h, read-out: Activity
# SK-MEL-5 = assay: Cytotoxicity against human SK-MEL-5 cells assessed as cell growth at 0.01 uM after 48 hrs by sulforhodamine B assay; assay type: functional; conditions: SK-MEL-5, 48 h, read-out: Activity
# NCI-H460 [2] = assay: Cytotoxicity against human NCI-H460 cells assessed as cell growth at 10 uM after 48 hrs by sulforhodamine B assay; assay type: functional; conditions: NCI-H460, 48 h, read-out: Activity
# HL-60(TB) = assay: Cytotoxicity against human HL-60(TB) cells assessed as cell growth at 1 uM after 48 hrs by sulforhodamine B assay; assay type: functional; conditions: HL-60, 48 h, read-out: Activity
# Outline: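 Five-concentration HL-60(TB) test in RPMI 1640 with 5% FBS and 2 mM L-glutamine. Cells are plated at 5,000–40,000/well and a TCA-fixed time-zero plate is read at drug addition after 24 h. Drug is dissolved in DMSO and given as five 10-fold or ½log dilutions for 48 h at 37 °C, 5% CO2. Settled cells are fixed with TCA, stained with SRB and read at 515 nm.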
# OVCAR-3 = assay: Cytotoxicity against human OVCAR-3 cells assessed as cell growth at 0.001 uM after 48 hrs by sulforhodamine B assay; assay type: functional; conditions: OVCAR-3, 48 h, read-out: Activity
# ACHN = assay: Cytotoxicity against human ACHN cells assessed as cell growth at 0.01 uM after 48 hrs by sulforhodamine B assay; assay type: functional; conditions: read-out: Activity; outline: as §2
# LOX IMVI [3] = assay: Cytotoxicity against human LOXIMVI cells assessed as cell growth at 100 nM after 48 hrs by sulforhodamine B assay; assay type: functional; conditions: read-out: Activity
# U-251 = assay: Cytotoxicity against human U251 cells assessed as cell growth at 0.01 uM after 48 hrs by sulforhodamine B assay; assay type: functional; conditions: U-251, 48 h, read-out: Activity
# LOX IMVI [4] = assay: Growth inhibition of human LOXIMVI cells after 48 hrs by sulforhodamine B assay; assay type: functional, cell-based; conditions: for CC50: read-out: LC50 (the source's name); outline: as §1
# OVCAR-5 [5] = assay: Cytotoxicity against human OVCAR5 cells assessed as cell growth at 0.001 uM after 48 hrs by sulforhodamine B assay; assay type: functional; conditions: OVCAR-5, 48 h, read-out: Activity
# UACC-257 = assay: Cytotoxicity against human UACC257 cells assessed as cell growth at 0.01 uM after 48 hrs by sulforhodamine B assay; assay type: functional; conditions: UACC-257, 48 h, read-out: Activity
# HCT-116 = assay: Cytotoxicity against human HCT116 cells assessed as cell growth at 0.001 uM after 48 hrs by sulforhodamine B assay; assay type: functional; conditions: HCT-116, 48 h, read-out: Activity
# OVCAR-5 [6] = assay: Cytotoxicity against human OVCAR5 cells assessed as cell growth at 0.01 uM after 48 hrs by sulforhodamine B assay; assay type: functional; conditions: OVCAR-5, 48 h, read-out: Activity
# HT-29 = assay: Cytotoxicity against human HT-29 cells assessed as cell growth at 0.001 uM after 48 hrs by sulforhodamine B assay; assay type: functional; conditions: HT-29, 48 h, read-out: Activity
# SNB-19 [7] = assay: Cytotoxicity against human SNB19 cells assessed as cell growth at 1 uM after 48 hrs by sulforhodamine B assay; assay type: functional; conditions: SNB-19, 48 h, read-out: Activity
# SK-OV-3 = assay: Growth inhibition of human SKOV3 cells after 48 hrs by sulforhodamine B assay; assay type: functional, cell-based; conditions: SK-OV-3, 48 h; outline: as §1
# DU-145 = assay: Cytotoxicity against human DU145 cells assessed as cell growth at 10 uM after 48 hrs by sulforhodamine B assay; assay type: functional; conditions: DU-145, 48 h, read-out: Activity
# SF-539 = assay: Cytotoxicity against human SF539 cells assessed as cell growth at 0.001 uM after 48 hrs by sulforhodamine B assay; assay type: functional; conditions: SF-539, 48 h, read-out: Activity
# SNB-19 [8] = assay: Cytotoxicity against human SNB19 cells assessed as cell growth at 100 nM after 48 hrs by sulforhodamine B assay; assay type: functional; conditions: SNB-19, 48 h, read-out: Activity
# EKVX = assay: Cytotoxicity against human EKVX cells assessed as cell growth at 100 nM after 48 hrs by sulforhodamine B assay; assay type: functional; conditions: read-out: Activity
# NCI-H460 [9] = assay: Cytotoxicity against human NCI-H460 cells assessed as cell growth at 0.001 uM after 48 hrs by sulforhodamine B assay; assay type: functional; conditions: NCI-H460, 48 h, read-out: Activity
SMILES,growth at 0.01 µM (SNB-19 [1]) [%],"TGI (Malme-3M; Homo sapiens, Malme-3M, 48 h) [µM]",growth at 10 µM (A498) [%],growth at 0.01 µM (MDA-MB-435) [%],growth at 10 µM (K562) [%],growth at 0.001 µM (SW-620) [%],growth at 0.1 µM (MOLT-4) [%],growth at 10 µM (HCT-15) [%],growth at 0.01 µM (SK-MEL-5) [%],growth at 10 µM (NCI-H460 [2]) [%],growth at 1 µM (HL-60(TB)) [%],growth at 0.001 µM (OVCAR-3) [%],growth at 0.01 µM (ACHN) [%],growth at 0.1 µM (LOX IMVI [3]) [%],growth at 0.01 µM (U-251) [%],GI50 (LOX IMVI [4]) [µM],IC50 (LOX IMVI [4]) [µM],TGI (LOX IMVI [4]),CC50 (LOX IMVI [4]) [µM],growth at 0.001 µM (OVCAR-5 [5]) [%],also measured
CC(=O)Nc1cccc(-c2ccc(-c3ccnc(NC(=O)Nc4cc(C(F)(F)F)cc(C(F)(F)F)c4)n3)cn2)c1.Cl,96,4.48,-77,97,19,95,69,-86,91,-60,28,101,90,81,90,1.79,1.79,inactive,> 100,97,"LC50 (Malme-3M): inactive; GI50 (Malme-3M; Homo sapiens, Malme-3M, 48 h): 2.01 µM; IC50 (Malme-3M; Homo sapiens, Malme-3M, 48 h, read-out: IC50): 2.01 µM; growth at 0.01 µM (UACC-257): 96%; growth at 0.001 µM (HCT-116): 92%; growth at 0.01 µM (OVCAR-5 [6]): 82%; growth at 0.001 µM (HT-29): 106%; growth at 1 µM (SNB-19 [7]): 29%; GI50 (SK-OV-3): 13.1 µM; IC50 (SK-OV-3): 13.1 µM; LC50 (concentration giving 50% net cell kill) (SK-OV-3): 78.8 µM; TGI (SK-OV-3): 32.2 µM; growth at 10 µM (DU-145): -93%; growth at 0.001 µM (SF-539): 97%; growth at 0.1 µM (SNB-19 [8]): 90%; growth at 0.1 µM (EKVX): 63%; growth at 0.001 µM (NCI-H460 [9]): 95%"
CC(=O)c1ccccc1-c1ccc(-c2ccnc(NC(=O)Nc3cc(N4CCOCC4)cc(C(F)(F)F)c3)n2)cn1,98,> 100,98,95,103,98,75,87,99,88,88,107,99,90,98,34.9,> 100,> 100 µM,> 100,94,"CC50 (Malme-3M; Homo sapiens, Malme-3M, 48 h, read-out: LC50 (the source's name)): > 100 µM; IC50 (Malme-3M; malme-3m): Not Active; growth at 0.01 µM (UACC-257): 79%; growth at 0.001 µM (HCT-116): 95%; growth at 0.01 µM (OVCAR-5 [6]): 100%; growth at 0.001 µM (HT-29): 103%; growth at 1 µM (SNB-19 [7]): 85%; GI50 (SK-OV-3): > 100 µM; IC50 (SK-OV-3): 9.42 µM; LC50 (concentration giving 50% net cell kill) (SK-OV-3): > 100 µM; TGI (SK-OV-3): > 100 µM; growth at 10 µM (DU-145): 59%; growth at 0.001 µM (SF-539): 97%; growth at 0.1 µM (SNB-19 [8]): 95%; growth at 0.1 µM (EKVX): 91%; growth at 0.001 µM (NCI-H460 [9]): 109%"
